Reference: PubChem BioAssay AID1744 (Vanderbilt High Throughput Screening Facility, 2009)

These molecules were tested against Muscarinic acetylcholine receptor M1 (Rattus norvegicus) (UniProt P08482) (assay: agonist potency across muscarinic M1-M5 subtypes, profiling panel, selectivity assay for M1 allosteric modulator project, cell-based, agonist mode (AID 1744)). Settings: CHO-K1 rat M1, Fluo-4 calcium flux; call rule not given here.
In short: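 Material: rat M1-expressing CHO-K1 cells; doses: compounds alone, agonist mode; times: Fluo-4 dye loading for 1 h at 37 °C; measured by: Fluo-4 calcium fluorescence; benchmarks: maximal acetylcholine response as high reference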

EC50, active:
CCOC(=O)N1CCC(NCCNC(=O)c2ccccc2Cl)CC1 804 nM
CCOC(=O)N1CCC(NCCNC(=O)c2ccccc2C)CC1 198 nM
CCOC(=O)N1CCC(NCCNC(=O)c2cccs2)CC1 1740 nM
CCOC(=O)N1CCC(NCCNC(=O)c2ccc(F)cc2)CC1 154 nM
CCOC(=O)N1CCC(NCCNC(=O)c2ccccc2)CC1 152 nM
CCOC(=O)N1CCC(NCCNC(=O)c2cccc(OC)c2)CC1 438 nM
CCOC(=O)N1CCC(NCCNC(=O)c2ccc(F)c(F)c2)CC1 211 nM
CCOC(=O)N1CCC(NCCNC(=O)c2cccc(F)c2)CC1 154 nM
